# Test results reported in ChEMBL document CHEMBL1132613 (J Med Chem, 1999).
# How the values were obtained:
# [1] = test system: Rattus norvegicus; test: Percentage of animals emitting >80% of lever presses in LSD trained rats at a compound dose of 1.58 uM/Kg; format: functional
# In short: (§1)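 Male Sprague–Dawley rats (200–220 g) in a two-lever, FR50 food-reinforced task. Rats were trained to discriminate saline from LSD tartrate (0.08 mg/kg), DOI HCl (0.4 mg/kg) or LY293284 (0.025 mg/kg) in 15-min sessions. %SDL is the share of rats making over 80% of presses on the drug lever. %D is the share failing to make 50 presses within 15 min. ED50 by Litchfield–Wilcoxon log-probit.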
# [2] = test system: Rattus norvegicus; test: Percentage of animals failing to emit 50 lever presses within 15 min in […] trained rats at a compound dose of 2 mg/kg; format: functional
# In short: (§2)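 Two-lever drug discrimination in male Sprague–Dawley rats (200–220 g at start), trained against saline on LSD tartrate (0.08 mg/kg), DOI HCl (0.4 mg/kg) or LY293284 (0.025 mg/kg). FR50 food-pellet reinforcement, levers counterbalanced, 15-min sessions at 22–24 °C. %D is the share of tested rats not completing 50 lever presses within 15 min.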
# [3] = test system: Rattus norvegicus; test: Percentage of animals emitting >80% of lever presses in LSD trained rats at a compound dose of 6.32 uM/Kg; format: functional; in short: as §1
# [4] = test system: Rattus norvegicus; test: Percentage of animals failing to emit 50 lever presses within 15 min in LSD trained rats at a compound dose of 1.0 mg/kg; format: functional; in short: as §1
# [5] = test system: Rattus norvegicus; test: Percentage of animals failing to emit 50 lever presses within 15 min in LSD trained rats at a compound dose of 4.0 mg/kg; format: functional; in short: as §2
# [6] = test system: Rattus norvegicus; test: Percentage of animals emitting >80% of lever presses in DOI trained rats at a compound dose of 25.3 uM/Kg; format: functional; in short: as §1
# [7] = test system: Rattus norvegicus; test: Percentage of animals failing to emit 50 lever presses within 15 min in […] trained rats at a compound dose of 8 mg/kg; format: functional; in short: as §2
# [8] = test system: Rattus norvegicus; test: Percentage of animals emitting >80% of lever presses in LSD trained rats at a compound dose of 50.6 uM/Kg; format: functional; in short: as §1
# [9] = test system: Rattus norvegicus; test: Percentage of animals failing to emit 50 lever presses within 15 min in LSD trained rats at a compound dose of 8.0 mg/kg; format: functional; in short: as §2
# [10] = test system: Rattus norvegicus; test: Percentage of animals failing to emit 50 lever presses within 15 min in DOI trained rats at a compound dose of 4 mg/kg; format: functional; in short: as §1
# [11] = test system: Rattus norvegicus; test: Percentage of animals emitting >80% of lever presses in DOI trained rats at a compound dose of 6.32 uM/Kg; format: functional; in short: as §1
# [12] = test system: Rattus norvegicus; test: Percentage of animals emitting >80% of lever presses in […] trained rats at a compound dose of 6.32 uM/Kg; format: functional; in short: as §1
# [13] = test system: Rattus norvegicus; test: Percentage of animals failing to emit 50 lever presses within 15 min in LSD trained rats at a compound dose of 2.0 mg/kg; format: functional; in short: as §1
# [14] = test system: Rattus norvegicus; test: Percentage of animals emitting >80% of lever presses in DOI trained rats at a compound dose of 50.6 uM/Kg; format: functional; in short: as §1
# [15] = biological target: 5-hydroxytryptamine receptor 2B (Homo sapiens, UniProt P41595); test: Compound was tested for the displacement of [3H]5-HT from clone human 5-hydroxytryptamine 2B receptor
# In short: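 Membranes from AV12 cells stably expressing human 5-HT2B, 100–150 μg protein. [3H]-5-HT was about 2 nM (1.7–2.5 nM) final. Buffer was 50 mM Tris pH 7.4 with 3 mM CaCl2, 10 μM pargyline and 0.1% ascorbic acid. Drug dilutions spanned 6 log units. Incubation was 15 min at 37 °C. Nonspecific binding used 10 μM 5-HT or 1-NP. PEI-soaked GF/B filtration, scintillation counting, triplicate, sigmoid nonlinear regression.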
# [16] = test system: Rattus norvegicus; test: Percentage of animals emitting >80% of lever presses in […] trained rats at a compound dose of 50.6 uM/Kg; format: functional; in short: as §1
# [17] = test system: Rattus norvegicus; test: Percentage of animals failing to emit 50 lever presses within 15 min in DOI trained rats at a compound dose of 2 mg/kg; format: functional; in short: as §1
# [18] = test system: Rattus norvegicus; test: Percentage of animals failing to emit 50 lever presses within 15 min in LSD trained rats at a compound dose of 0.5 mg/kg; format: functional; in short: as §1
# [19] = test system: Rattus norvegicus; test: Percentage of animals failing to emit 50 lever presses within 15 min in […] trained rats at a compound dose of 4 mg/kg; format: functional; in short: as §2
# [20] = test system: Rattus norvegicus; test: Percentage of animals failing to emit 50 lever presses within 15 min in LSD trained rats at a compound dose of 16 mg/kg; format: functional; in short: as §1
# [21] = test system: Rattus norvegicus; test: Percentage of animals emitting >80% of lever presses in LSD trained rats at a compound dose of 3.16 uM/Kg; format: functional; in short: as §1
# [22] = test system: Rattus norvegicus; test: Percentage of animals emitting >80% of lever presses in […] trained rats at a compound dose of 25.3 uM/Kg; format: functional; in short: as §1
# [23] = test system: Rattus norvegicus; test: Percentage of animals emitting >80% of lever presses in […] trained rats at a compound dose of 12.6 uM/Kg; format: functional; in short: as §1
# [24] = biological target: 5-hydroxytryptamine receptor 2A (Homo sapiens, UniProt P28223); test: Compound was tested for the displacement of [125I]-DOI from clone human 5-hydroxytryptamine 2A receptor
# In short: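 Membranes from AV12 hamster fibroblasts stably expressing human 5-HT2A or 5-HT2C. [125I]DOI was about 0.07–0.15 nM final. Buffer was 50 mM Tris-HCl pH 7.4 with 10 μM pargyline, 9.75 mM MgCl2, 0.5 mM Na2-EDTA and 0.1% Na ascorbate. Incubation was 30 min at 37 °C with about 40 μg protein (2A) or 30 μg (2C). Nonspecific binding used 1 μM ketanserin (2A) or 10 μM mianserin (2C). Read by gamma counting; sigmoid nonlinear regression.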
# [25] = test system: Rattus norvegicus; test: Percentage of animals failing to emit 50 lever presses within 15 min in DOI trained rats at a compound dose of 8 mg/kg; format: functional; in short: as §1
# Sequence of 5-hydroxytryptamine receptor 2A (P28223 whole entry): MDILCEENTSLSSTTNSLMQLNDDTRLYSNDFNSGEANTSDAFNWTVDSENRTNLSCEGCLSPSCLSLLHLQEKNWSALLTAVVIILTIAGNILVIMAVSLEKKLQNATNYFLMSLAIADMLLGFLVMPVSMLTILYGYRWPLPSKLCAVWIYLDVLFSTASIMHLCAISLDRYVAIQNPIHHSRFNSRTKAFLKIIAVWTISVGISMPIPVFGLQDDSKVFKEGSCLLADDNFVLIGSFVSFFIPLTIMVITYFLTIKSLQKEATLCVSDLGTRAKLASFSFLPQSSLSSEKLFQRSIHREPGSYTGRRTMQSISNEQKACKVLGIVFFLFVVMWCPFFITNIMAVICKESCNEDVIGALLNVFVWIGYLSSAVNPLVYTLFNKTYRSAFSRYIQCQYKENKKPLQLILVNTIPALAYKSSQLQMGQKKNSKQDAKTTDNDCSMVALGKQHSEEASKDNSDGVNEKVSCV
# Sequence of 5-hydroxytryptamine receptor 2B (P41595 whole entry): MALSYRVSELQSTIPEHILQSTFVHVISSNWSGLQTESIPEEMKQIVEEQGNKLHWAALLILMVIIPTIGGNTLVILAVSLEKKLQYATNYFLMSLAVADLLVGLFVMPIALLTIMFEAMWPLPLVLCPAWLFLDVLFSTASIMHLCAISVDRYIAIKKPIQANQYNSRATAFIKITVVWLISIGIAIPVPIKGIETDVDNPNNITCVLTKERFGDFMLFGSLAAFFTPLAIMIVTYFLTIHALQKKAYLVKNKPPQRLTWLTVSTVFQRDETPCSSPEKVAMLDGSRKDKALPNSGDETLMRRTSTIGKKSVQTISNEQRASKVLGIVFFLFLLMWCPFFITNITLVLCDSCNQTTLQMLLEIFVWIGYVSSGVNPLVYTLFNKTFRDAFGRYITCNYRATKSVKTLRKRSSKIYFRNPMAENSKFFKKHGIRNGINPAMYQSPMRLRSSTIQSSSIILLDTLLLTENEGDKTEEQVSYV
compound,measurement,setting,value
CN(C)CCc1c[nH]c2sccc12,SDL,[1],14%
same,D,[2],0%
same,SDL,[3],9%
same,D,[4],0%
same,D,[5],0%
same,SDL,[6],0%
same,D,[7],0%
same,SDL,[8],16.7%
same,D,[9],0%
same,D,[10],0%
same,SDL,[11],0%
same,SDL,[12],10%
same,D,[13],0%
same,SDL,[14],0%
same,Ki,[15],483 nM
same,SDL,[16],83%
same,D,[17],0%
same,D,[18],22%
same,D,[19],0%
same,D,[20],50%
same,SDL,[21],7.7%
same,SDL,[22],58%
same,SDL,[23],67%
same,Ki,[24],106 nM
same,D,[25],12.5%
